Laboratory results published in the array DNA melting data of Ke et al. (doi:10.1101/2024.01.08.574731).

Columns and labels:
[1] = folding enthalpy; higher = less favourable; fluorescence melt of hairpins on a sequencing array, two-state fit; conditions: sodium 0.088 M
In short: (§1)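 Bootstrapped two-state fits yielded melting temperature and folding enthalpy for library hairpins. Cy3 fluorescence, with annealed Cy3 and quencher oligos, was imaged on a sequenced MiSeq flow cell in 50 mM Na-HEPES pH 8.0, 25 mM NaCl in 2.5 °C steps up to 60 °C, and normalised to pre-quench Cy3 and to control constructs. Four replicates were combined by inverse variance, and fitted temperatures were raised by 9.35 °C to match UV melts.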

[2] = melting temperature; fluorescence melt of hairpins on a sequencing array, two-state fit, raised by 9.35 °C to match UV melts; conditions: sodium 0.088 M
In short: as §1

Sequence	folding enthalpy [1] [kcal/mol]	Tm [2] [°C]
GGTTGCCCGAAAGGGACC (((..(((....))))))	-11.5	37.9
GGTTGCGAAAGCAAAACC ((((((....)))..)))	-19.5	48.9
GGTTGCGAAAGCAATACC ((((((....)))..)))	-13.3	42.9
GGTTGCGAAAGCACAACC ((((((....)))..)))	-19.6	44.2
GGTTGCGGAAACGCGATC (.(.(((....))).).)	-19.7	41.7
GGTTGCGGAAACGTAGCC ((.(.((....)).).))	-27.3	40.2
GGTTGCGGAAACGTGACC (((..((....))..)))	-32.2	48.8
GGTTGGCCGAAAGGCACC (((..(((....))))))	-12.8	41.4
GGTTGGCGAAAGCCGACC (((.(((....))).)))	-29.3	69.3
GGTTGGGGAAACCCAACC (((((((....)))))))	-36.8	66.4
GGTTGGGGAAACCCAGCC ((.((((....)))).))	-42.9	53.7
GGTTGGGGAAACTCAGCC ((.((.(....).)).))	-30.7	36.1
GGTTGTCGAAAGACGACC (((.(((....))).)))	-39.9	58.8
GGTTGTCGAAAGACTACC (((.(((....))).)))	-46	52
GGTTTACGAAAGTACACC (((.(((....))).)))	-28.3	45.2
GGTTTCGAAAGAACGACC ((((((....)))..)))	-14.4	29.6
GGTTTCGAAAGAACTACC ((((((....)))..)))	-10.1	29.4
GGTTTCGAAAGAAGAACC ((((((....)))..)))	-18.3	31.5
GGTTTCGAAAGAAGCACC ((((((....)))..)))	-16.5	28.6
GGTTTCGGAAACGAGACC (((.(((....))).)))	-33.1	50
GGTTTGAAAAAACC (((((....)))))	-25	46.3
GGTTTGGGAAACCGAACC ((((.((....)).))))	-34.2	52.3
GGTTTGGGAAACTAAGCC ((.((.(....).)).))	-13.6	30.2

Sequence	folding enthalpy [1] [kcal/mol]	Tm [2] [°C]
GGTTTTGCGAAAGCAACC (((..(((....))))))	-11.9	30.2
GGTTTTGGAAACGAAACC (((((.(....).)))))	-43.9	47.5
GTAAAACCGAAAGGTTAC (((..(((....))))))	-14.9	31
GTAAAACGAAAGTTATAC (((.(((....))).)))	-14.8	31.6
GTAAAAGGAAACTTTTGC (.(((((....))))).)	-24.1	33.5
GTAAACGAAAGTTTCTAC ((((((....)))..)))	-12.3	30.2
GTAAACGAAAGTTTGTAC ((((((....)))..)))	-15.1	27.6
GTAAACGAAAGTTTTTAC ((((((....)))..)))	-12	24.9
GTAAACGGAAACGTTTGC (.(((((....))))).)	-26.1	48.5
GTAAATCGAAAGATATAC (((.(((....))).)))	-12.1	29.7
GTAAATGGAAACATTTGC (.(((((....))))).)	-28.9	38.6
GTAACACGAAAGTGCTAC (((.(((....))).)))	-28.4	43.7
GTAACACGAAAGTGGTAC (((.(((....))).)))	-41.3	55.1
GTAACACGAAAGTGTAC (((.(((....))))))	-14	42.8
GTAACAGGAAACCGTTAC (((((.(....).)))))	-29.5	37.5
GTAACAGGAAACTGTCAC ((.((((....)))).))	-15.5	30.7
GTAACAGGAAACTGTTGC (.(((((....))))).)	-24.4	45.3
GTAACCCGAAAGGGATAC (((.(((....))).)))	-23.4	48.6
GTAACCGAAAGGTGGTAC ((((((....)))..)))	-12.3	33.8
GTAACCGAAAGGTTCTAC ((((((....)))..)))	-11.3	37.7
GTAACCGAAAGGTTTTAC ((((((....)))..)))	-8.83	29.2
GTAACGCGAAAGCGATAC (((.(((....))).)))	-24.1	51
GTAACGGGAAACCATTAC ((((.((....)).))))	-11.8	28.4

Sequence	folding enthalpy [1] [kcal/mol]	Tm [2] [°C]
GTAACGGGAAACTGTTAC (((((.(....).)))))	-30.4	46.3
GTAACTCGAAAGAGATAC (((.(((....))).)))	-27.6	42
GTAACTCGAAAGAGGTAC (((.(((....))).)))	-28.7	51.6
GTAACTGGAAACAGCTAC (((.(((....))).)))	-30.1	34.2
GTAAGAGCGAAAGCTTAC (((..(((....))))))	-14.9	33.5
GTAAGCACGAAAGTGTAC (((..(((....))))))	-9.4	27.9
GTAAGCGAAAGCTATAC ((((((....))).)))	-14.9	33.8
GTAAGCGAAAGCTGTAC ((((((....))).)))	-15.7	43
GTAAGCGAAAGCTTTAC ((((((....))).)))	-12.9	42
GTAAGCGCGAAAGCGTAC (((..(((....))))))	-9.28	28.8
GTAAGCGGAAACGCTTAC (((((((....)))))))	-36.1	65.2
GTAAGCGGAAACGCTTGC (.(((((....))))).)	-22.7	54.1
GTAAGGACGAAAGTCTAC (((..(((....))))))	-8.78	30.2
GTAAGGCGAAAGCCTAC (((.(((....))))))	-11.4	46
GTAAGGGCGAAAGCCTAC (((..(((....))))))	-8.85	29.7
GTAAGTCGAAAGACATAC (((.(((....))).)))	-21.5	38.7
GTAATCGAAAGATACTAC ((((((....)))..)))	-18.4	31.4
GTAATCGAAAGATTAC ((((((....))))))	-48.2	53.3
GTAATCGGAAACGATTAC (((((((....)))))))	-42.4	56.4
GTAATCGGAAACGATTGC (.(((((....))))).)	-25.6	48.2
GTAATCGGAAACGGTTAC ((((.((....)).))))	-33.2	46.7
GTAATCTCGAAAGAGTAC (((..(((....))))))	-10.9	26.7
GTAATGGGAAACCACTAC (((.(((....))).)))	-15.9	27.6

Sequence	folding enthalpy [1] [kcal/mol]	Tm [2] [°C]
GTAATTCGAAAGAAATAC (((.(((....))).)))	-16.9	33
GTAATTCGAAAGAATAC (((.(((....))))))	-15.2	32
GTAATTGGAAACAGTTAC ((((.((....)).))))	-21.2	35.9
GTACAAGGAAACTTGCAC ((.((((....)))).))	-25.4	34.1
GTACACCCGAAAGGGTAC (((..(((....))))))	-9.29	33
GTACACCGAAAGGTATAC (((.(((....))).)))	-22.3	39.1
GTACACCGAAAGGTCTAC (((.(((....))).)))	-15.3	30.9
GTACACGGAAACGTGCAC ((.((((....)))).))	-17.9	46.8
GTACAGAAATGTAC (((((....)))))	-20.2	40.4
GTACAGCGAAAGCTTAC (((.(((....))))))	-13.1	38.1
GTACAGGAAACTGTAC ((((((....))))))	-41.6	52.4
GTACAGGCGAAAGCCTAC (((..(((....))))))	-8.61	34.9
GTACAGGGAAACCTGTAC (((((((....)))))))	-40.3	59.4
GTACATCGAAAGATCTAC (((.(((....))).)))	-10.2	25.1
GTACATGGAAACACGTAC ((((.((....)).))))	-21.9	36.2
GTACCAGGAAACTGGCAC ((.((((....)))).))	-21.1	42.1
GTACCCCGAAAGGGCTAC (((.(((....))).)))	-14	35.7
GTACCCGAAAGGGACTAC ((((((....)))..)))	-14.3	45.8
GTACCCGAAAGGGAGTAC ((((((....)))..)))	-15.3	39.9
GTACCCGAAAGGGATAC ((((((....))).)))	-15.3	47
GTACCCGGAAACGGGCAC ((.((((....)))).))	-18.7	50
GTACCCTCGAAAGAGTAC (((..(((....))))))	-10.6	25.2
